Where “and” joins values, the source holds several entries; their conditions need not be identical. Identical values can stand only once.
Tested on: HEK-293T
Assay: Multiplex assay against HEK293T;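 as to Population Tubulin-Different-Phenotype (%): share of the cells with healthy nuclei that show this phenotype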
Type: toxicity, cell-based
Details: human
In short: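 Compound was added to live cells that had been stained at seeding with Hoechst33342, BioTracker Green Microtubule Cytoskeleton Dye, MitoTracker Red and Annexin V Alexa Fluor 680, and imaging followed on a CQ1 microscope at 37°C and 5% CO2. CellPathfinder machine-learning gating divided cells into Hoechst high-intensity objects or normal cells, normal cells into healthy, pyknosed or fragmented nuclei, and pyknosed cells into mitotic or apoptotic. Tubulin, mitochondrial-mass and membrane-permeability phenotypes are per cents of healthy-nucleus cells.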

[1] = 12 h, 1 µM, compound concentration 1 uM, replicate 1
[2] = 12 h, 1 µM, compound concentration 1 uM, replicate 2
[3] = 12 h, 10 µM, compound concentration 10 uM, replicate 1
[4] = 12 h, 10 µM, compound concentration 10 uM, replicate 2
[5] = 24 h, 1 µM, compound concentration 1 uM, replicate 1
[6] = 24 h, 1 µM, compound concentration 1 uM, replicate 2
[7] = 24 h, 10 µM, compound concentration 10 uM, replicate 1
[8] = 24 h, 10 µM, compound concentration 10 uM, replicate 2
[9] = 48 h, 1 µM, compound concentration 1 uM, replicate 1
[10] = 48 h, 1 µM, compound concentration 1 uM, replicate 2
[11] = 48 h, 10 µM, compound concentration 10 uM, replicate 1
[12] = 48 h, 10 µM, compound concentration 10 uM, replicate 2

CC(C)c1noc(N2CCC(COc3ccc(-c4ccc(S(C)(=O)=O)cc4)nc3)CC2)n1 [GSK-1292263]
Population Apoptotic (%) [1]: 36% | Population Fragmented Nuclei (%) [1]: 14% | Population Healthy Nuclei (%) [1]: 31% | Population Hoechst High Intensity Objects (%) [1]: 14% | Population Membrane Permeable-Phenotype (%) [1]: 8% | Population Mitochondria Different-Phenotype (%) [1]: 65% | Population Mitotic Cells (%) [1]: 63% | Population Normal (%) [1]: 85% | Population Pyknosed Nuclei (%) [1]: 54% | Population Tubulin-Different-Phenotype (%) [1]: 34% | Total Cell Count [1]: 304 | Population Apoptotic (%) [2]: 12% | Population Fragmented Nuclei (%) [2]: 2% | Population Healthy Nuclei (%) [2]: 50% | Population Hoechst High Intensity Objects (%) [2]: 1% | Population Membrane Permeable-Phenotype (%) [2]: 7% | Population Mitochondria Different-Phenotype (%) [2]: 15% | Population Mitotic Cells (%) [2]: 87% | Population Normal (%) [2]: 98% | Population Pyknosed Nuclei (%) [2]: 46% | Population Tubulin-Different-Phenotype (%) [2]: 16% | Total Cell Count [2]: 228 | Population Apoptotic (%) [3]: 50% | Population Fragmented Nuclei (%) [3]: 14% | Population Healthy Nuclei (%) [3]: 11% | Population Hoechst High Intensity Objects (%) [3]: 18% | Population Membrane Permeable-Phenotype (%) [3]: 16% | Population Mitochondria Different-Phenotype (%) [3]: 68% | Population Mitotic Cells (%) [3]: 50% | Population Normal (%) [3]: 81% | Population Pyknosed Nuclei (%) [3]: 74% | Population Tubulin-Different-Phenotype (%) [3]: 72% | Total Cell Count [3]: 276 | Population Apoptotic (%) [4]: 13% | Population Fragmented Nuclei (%) [4]: 7% | Population Healthy Nuclei (%) [4]: 20% | Population Hoechst High Intensity Objects (%) [4]: 12% | Population Membrane Permeable-Phenotype (%) [4]: 8% | Population Mitochondria Different-Phenotype (%) [4]: 26% | Population Mitotic Cells (%) [4]: 86% | Population Normal (%) [4]: 87% | Population Pyknosed Nuclei (%) [4]: 72% | Population Tubulin-Different-Phenotype (%) [4]: 26% | Total Cell Count [4]: 131 | Population Apoptotic (%) [5]: 39% | Population Fragmented Nuclei (%) [5]: 15% | Population Healthy Nuclei (%) [5]: 32% | Population Hoechst High Intensity Objects (%) [5]: 19% | Population Membrane Permeable-Phenotype (%) [5]: 2% | Population Mitochondria Different-Phenotype (%) [5]: 57% | Population Mitotic Cells (%) [5]: 60% | Population Normal (%) [5]: 80% | Population Pyknosed Nuclei (%) [5]: 51% | Population Tubulin-Different-Phenotype (%) [5]: 37% | Total Cell Count [5]: 316 | Population Apoptotic (%) [6]: 15% | Population Fragmented Nuclei (%) [6]: 6% | Population Healthy Nuclei (%) [6]: 62% | Population Hoechst High Intensity Objects (%) [6]: 3% | Population Membrane Permeable-Phenotype (%) [6]: 8% | Population Mitochondria Different-Phenotype (%) [6]: 14% | Population Mitotic Cells (%) [6]: 84% | Population Normal (%) [6]: 96% | Population Pyknosed Nuclei (%) [6]: 31% | Population Tubulin-Different-Phenotype (%) [6]: 31% | Total Cell Count [6]: 270 | Population Apoptotic (%) [7]: 58% | Population Fragmented Nuclei (%) [7]: 15% | Population Healthy Nuclei (%) [7]: 12% | Population Hoechst High Intensity Objects (%) [7]: 23% | Population Membrane Permeable-Phenotype (%) [7]: 7% | Population Mitochondria Different-Phenotype (%) [7]: 78% | Population Mitotic Cells (%) [7]: 41% | Population Normal (%) [7]: 76% | Population Pyknosed Nuclei (%) [7]: 72% | Population Tubulin-Different-Phenotype (%) [7]: 75% | Total Cell Count [7]: 298 | Population Apoptotic (%) [8]: 14% | Population Fragmented Nuclei (%) [8]: 7% | Population Healthy Nuclei (%) [8]: 38% | Population Hoechst High Intensity Objects (%) [8]: 9% | Population Membrane Permeable-Phenotype (%) [8]: 4% | Population Mitochondria Different-Phenotype (%) [8]: 32% | Population Mitotic Cells (%) [8]: 85% | Population Normal (%) [8]: 90% | Population Pyknosed Nuclei (%) [8]: 53% | Population Tubulin-Different-Phenotype (%) [8]: 55% | Total Cell Count [8]: 139 | Population Apoptotic (%) [9]: 37% | Population Fragmented Nuclei (%) [9]: 16% | Population Healthy Nuclei (%) [9]: 41% | Population Hoechst High Intensity Objects (%) [9]: 14% | Population Membrane Permeable-Phenotype (%) [9]: 4% | Population Mitochondria Different-Phenotype (%) [9]: 32% | Population Mitotic Cells (%) [9]: 62% | Population Normal (%) [9]: 85% | Population Pyknosed Nuclei (%) [9]: 42% | Population Tubulin-Different-Phenotype (%) [9]: 35% | Total Cell Count [9]: 377 | Population Apoptotic (%) [10]: 14% | Population Fragmented Nuclei (%) [10]: 4% | Population Healthy Nuclei (%) [10]: 80% | Population Hoechst High Intensity Objects (%) [10]: 4% | Population Membrane Permeable-Phenotype (%) [10]: 8% | Population Mitochondria Different-Phenotype (%) [10]: 3% | Population Mitotic Cells (%) [10]: 85% | Population Normal (%) [10]: 95% | Population Pyknosed Nuclei (%) [10]: 14% | Population Tubulin-Different-Phenotype (%) [10]: 22% | Total Cell Count [10]: 482 | Population Apoptotic (%) [11]: 63% | Population Fragmented Nuclei (%) [11]: 24% | Population Healthy Nuclei (%) [11]: 10% | Population Hoechst High Intensity Objects (%) [11]: 25% | Population Membrane Permeable-Phenotype (%) [11]: 8% | Population Mitochondria Different-Phenotype (%) [11]: 37% | Population Mitotic Cells (%) [11]: 36% | Population Normal (%) [11]: 74% | Population Pyknosed Nuclei (%) [11]: 64% | Population Tubulin-Different-Phenotype (%) [11]: 58% | Total Cell Count [11]: 296 | Population Apoptotic (%) [12]: 14% | Population Fragmented Nuclei (%) [12]: 8% | Population Healthy Nuclei (%) [12]: 62% | Population Hoechst High Intensity Objects (%) [12]: 3% | Population Membrane Permeable-Phenotype (%) [12]: 12% | Population Mitochondria Different-Phenotype (%) [12]: 12% | Population Mitotic Cells (%) [12]: 85% | Population Normal (%) [12]: 96% | Population Pyknosed Nuclei (%) [12]: 28% | Population Tubulin-Different-Phenotype (%) [12]: 54% | Total Cell Count [12]: 176

CN(c1ccccc1CNc1nc(Nc2ccc3c(c2)CC(=O)N3)ncc1C(F)(F)F)S(C)(=O)=O
Population Apoptotic (%) [3]: 20% and 22% | Population Fragmented Nuclei (%) [3]: 24% and 17% | Population Healthy Nuclei (%) [3]: 40% and 71% | Population Hoechst High Intensity Objects (%) [3]: 21% and 10% | Population Membrane Permeable-Phenotype (%) [3]: 10% | Population Mitotic Cells (%) [3]: 80% and 77% | Population Normal (%) [3]: 78% and 89% | Population Pyknosed Nuclei (%) [3]: 35% | Total Cell Count [3]: 538 and 612 | Population Apoptotic (%) [4]: 17% | Population Fragmented Nuclei (%) [4]: 3% and 5% | Population Healthy Nuclei (%) [4]: 85% and 90% | Population Membrane Permeable-Phenotype (%) [4]: 5% and 1% | Population Mitochondria Different-Phenotype (%) [4]: 37% | Population Mitotic Cells (%) [4]: 82% | Population Normal (%) [4]: 92% and 97% | Population Pyknosed Nuclei (%) [4]: 10% and 4% | Total Cell Count [4]: 896 and 1228 | Population Apoptotic (%) [7]: 23% and 26% | Population Fragmented Nuclei (%) [7]: 24% and 15% | Population Healthy Nuclei (%) [7]: 40% and 78% | Population Hoechst High Intensity Objects (%) [7]: 17% and 10% | Population Membrane Permeable-Phenotype (%) [7]: 4% and 9% | Population Mitotic Cells (%) [7]: 76% and 73% | Population Normal (%) [7]: 82% and 89% | Total Cell Count [7]: 531 and 582 | Population Apoptotic (%) [8]: 17% and 15% | Population Healthy Nuclei (%) [8]: 83% | Population Hoechst High Intensity Objects (%) [8]: 8% and 4% | Population Membrane Permeable-Phenotype (%) [8]: 3% and 2% | Population Mitochondria Different-Phenotype (%) [8]: 41% | Population Mitotic Cells (%) [8]: 82% and 84% | Population Normal (%) [8]: 91% and 95% | Total Cell Count [8]: 898 and 1570

Reference: ChEMBL document CHEMBL4689842, “EUbOPEN Chemogenomics Library wave 1” (2021)
